Measured values published in ChEMBL document CHEMBL3751671, “Synthesis and biological activity of diisothiocyanate-derived mercapturic acids” (Bioorg Med Chem Lett, 2016).

How the values were obtained:
[1] = Antiproliferative activity against human LoVo/DX cells assessed as reduction in cell viability after 72 hrs by SRB assay; format: functional, cell-based
Procedure, shortened: (§1)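 Human colon adenocarcinoma LoVo cells and their doxorubicin-resistant subline LoVo/DX. Growth was read by sulforhodamine B (SRB) staining. IC50 values are means ± SD from at least three experiments, each in triplicate.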

Histone deacetylase = assay: Inhibition of HDAC in human LoVo/DX cells using Boc-Lys(Ac)-AMC as substrate assessed as release of AMC pre-incubated for 15 mins followed by substrate addition measured after 3 hrs by indirect spectrofluorometric assay; format: cell-based
Procedure, shortened: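 Crude enzyme was LoVo/DX cell lysate. HDAC activity was read by an indirect spectrofluorometric assay, and IC50 was determined on the lysate.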

BALB/3T3 = assay: Cytotoxicity against mouse BALB/3T3 cells after 72 hrs by SRB assay; format: cell-based; details: BALB/3T3, 72 h
LoVo [2] = assay: Antiproliferative activity against human LoVo cells assessed as reduction in cell viability after 72 hrs by SRB assay; format: functional, cell-based; procedure, shortened: as §1
Mus musculus [3] = assay: Toxicity in Balb/c mouse assessed as changes in blood biochemical parameters at 900 umol/kg; format: organism-based; details: in vivo
Procedure, shortened: (§2)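 Preliminary in vivo toxicity study in Balb/c mice given high doses (900 µmol/kg b.w.). Toxicity was judged from body weight changes, blood morphology and blood biochemical analysis.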

Mus musculus [4] = assay: Toxicity in Balb/c mouse assessed as changes in body weight at 900 umol/kg; format: organism-based; details: in vivo; procedure, shortened: as §2
Mus musculus [5] = assay: Toxicity in Balb/c mouse assessed as changes in blood morphology at 900 umol/kg; format: organism-based; details: in vivo; procedure, shortened: as §2
LoVo [6] = assay: Selectivity index, ratio of IC50 for mouse BALB/3T3 cells to IC50 for human LoVo cells; format: functional
[7] = Selectivity index, ratio of IC50 for mouse BALB/3T3 cells to IC50 for human LoVo/DX cells; format: functional
[8] = Potency index, ratio of IC50 for doxorubicin to IC50 for test compound against human LoVo/DX cells assessed as reduction in cell viability after 72 hrs by SRB assay; format: functional
LoVo [9] = assay: Selectivity index, ratio of IC50 for human LoVo/DX cells to IC50 for human LoVo cells; format: functional
[10] = Homo sapiens, LoVo, 72 h, read-out: IC50

Row | Structure (SMILES) | IC50 [1] [µM] | IC50 (Histone deacetylase) [µM] | IC50 (BALB/3T3) [µM] | IC50 (LoVo [2]; [10]) [µM] | other results
1 | CC(=O)N[C@@H](CSC(=S)NCCCCNC(=S)SC[C@H](NC(C)=O)C(=O)O)C(=O)O | 4.84 | 2330 | 5.54 | 2.02 | Activity (Mus musculus [3]): Non-toxic; Activity (Mus musculus [4]): Non-toxic; Activity (Mus musculus [5]): Non-toxic
2 | CC(=O)N[C@@H](CSC(=S)Nc1ccc(NC(=S)SC[C@H](NC(C)=O)C(=O)O)cc1)C(=O)O | 19.4 | 290 | 79.5 | 23.5 | Ratio IC50 (LoVo [6]): 3; Ratio IC50 [7]: 3
3 | S=C=NCCCN=C=S | 2.44 |  |  | 1.84 | 
4 | CC(=O)N[C@@H](CSC(=S)Nc1cccc(NC(=S)SC[C@H](NC(C)=O)C(=O)O)c1)C(=O)O | > 25 | 970 | > 100 | > 25 | 
5 | CCCCN=C=S [BUTYL ISOTHIOCYANATE] | 265 |  |  | 296 | 
6 | COc1ccc(CNC(=S)SC[C@H](NC(C)=O)C(=O)O)cc1 | 4.2 | 2940 | 6.9 | 3.7 | 
7 | CCCNC(=S)SC[C@H](NC(C)=O)C(=O)O | 112 |  | 224 | 151 | 
8 | S=C=NCCCCN=C=S | 2.35 |  |  | 1.88 | Ratio IC50 [8]: 3
9 | COc1ccc(CN=C=S)cc1 | 3.9 |  |  | 3.7 | 
10 | CCCCNC(=S)SC[C@H](NC(C)=O)C(=O)O | 134 | 3460 | 206 | 130 | 
11 | CC(=O)N[C@@H](CSC(=S)NCCCC(C)CNC(=S)SC[C@H](NC(C)=O)C(=O)O)C(=O)O (some centres not stated) | 6.6 | 2190 | 7.99 | 7.15 | 
12 | CC(=O)N[C@@H](CS)C(=O)O [ACETYLCYSTEINE] |  | 3160 |  |  | 
13 | CC(=O)N[C@@H](CSC(=S)NCC1CCCC(CNC(=S)SC[C@H](NC(C)=O)C(=O)O)C1)C(=O)O (some centres not stated) | 12.8 | 2680 | 5.88 | 11.7 | Ratio IC50 [7]: 0.5
14 | S=C=NCc1ccccc1 [BENZYL ISOTHIOCYANATE] | 19.8 |  |  | 14.5 | 
15 | CC(=O)N[C@@H](CSC(=S)NCc1ccccc1)C(=O)O | 16.8 | 3440 | 23.4 | 11.7 | 
16 | CCCCCNC(=S)SC[C@H](NC(C)=O)C(=O)O | 42.8 | 3200 | 48.5 | 36.6 | 
17 | S=C=Nc1ccc(N=C=S)cc1 [BITOSCANATE] | 11.6 |  |  | 9.41 | 
18 | CCCCCN=C=S [1-ISOTHIOCYANATOPENTANE] | 75.2 |  |  | 88.3 | 
19 | CCCN=C=S [PROPYL ISOTHIOCYANATE] | 177 |  |  | 181 | 
20 | CC(=O)N[C@@H](CSC(=S)Nc1ccc(C)c(NC(=S)SC[C@H](NC(C)=O)C(=O)O)c1)C(=O)O | 22.4 | 450 | 54.7 | 20.5 | Ratio IC50 (LoVo [6]): 3; Ratio IC50 [7]: 3
21 | COc1cccc2c1C(=O)c1c(O)c3c(c(O)c1C2=O)C[C@@](O)(C(=O)CO)C[C@@H]3O[C@H]1C[C@H](N)[C@H](O)[C@H](C)O1 [DOXORUBICIN] | 7.2 |  | 0.11 |  | Ratio IC50 (LoVo [9]): 48
22 | CC(=O)N[C@@H](CSC(=S)N[C@H]1CC[C@H](NC(=S)SC[C@H](NC(C)=O)C(=O)O)CC1)C(=O)O | 3.45 | 3740 | 7.27 | 5.21 | 
23 | S=C=Nc1cccc(N=C=S)c1 | 55.7 |  |  | 46.4 | 
24 | S=C=NCCc1ccccc1 [PHENETHYLISOTHIOCYANATE] | 9.8 |  |  |  | 
25 | CC(=O)N[C@@H](CSC(=S)NC1CCCCC1NC(=S)SC[C@H](NC(C)=O)C(=O)O)C(=O)O (some centres not stated) | 473 | 1660 | 75.2 |  | IC50 (LoVo [2]; lovo): Not Active
26 | CC(=O)N[C@@H](CSC(=S)NCCCNC(=S)SC[C@H](NC(C)=O)C(=O)O)C(=O)O | 9.55 | 5960 | 8.65 | 4.22 | 
27 | CC(=O)N[C@@H](CSC(=S)NCCc1ccccc1)C(=O)O | 7.7 | 3450 | 25.3 | 12.7 | 
28 | CC(=O)N[C@@H](CSC(=S)NCCOCCOCCNC(=S)SC[C@H](NC(C)=O)C(=O)O)C(=O)O | 14.2 | 4370 | 6.87 | 4.62 | Ratio IC50 [7]: 0.5
29 | CC(=O)N[C@@H](CSC(=S)NCCCOCCOCCOCCCNC(=S)SC[C@H](NC(C)=O)C(=O)O)C(=O)O | 7.93 | 4260 | 7.15 | 2.59 | 
30 | Cc1ccc(N=C=S)cc1N=C=S | 47.3 |  |  | 35.2 | 
